Source: ChEMBL document CHEMBL4609999, “Novel alkoxyamide-based histone deacetylase inhibitors reverse cisplatin resistance in chemoresistant cancer cells” (Bioorg Med Chem, 2020)
Activity calls are given as the source filed them. The rule behind the calls is not given here.

Assays:
Histone deacetylase 8 = target: T1, Histone deacetylase 8 (Homo sapiens, UniProt Q9BY41); test: Inhibition of recombinant human HDAC8
T1 sequence (Q9BY41 whole entry): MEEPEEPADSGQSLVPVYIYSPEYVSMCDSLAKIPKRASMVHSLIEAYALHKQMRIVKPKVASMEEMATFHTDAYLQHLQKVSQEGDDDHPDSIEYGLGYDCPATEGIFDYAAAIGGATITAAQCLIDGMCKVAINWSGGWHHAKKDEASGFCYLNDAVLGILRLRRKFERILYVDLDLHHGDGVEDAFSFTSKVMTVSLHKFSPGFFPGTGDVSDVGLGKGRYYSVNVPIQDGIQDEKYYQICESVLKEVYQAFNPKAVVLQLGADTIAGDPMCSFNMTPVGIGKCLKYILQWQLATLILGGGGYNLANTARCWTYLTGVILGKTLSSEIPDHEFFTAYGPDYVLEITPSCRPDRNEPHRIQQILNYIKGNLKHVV

[1] = target: T2, Protein deacetylase HDAC6 (Homo sapiens, UniProt Q9UBN7); test: Inhibition of recombinant human HDAC6
T2 sequence (Q9UBN7 whole entry): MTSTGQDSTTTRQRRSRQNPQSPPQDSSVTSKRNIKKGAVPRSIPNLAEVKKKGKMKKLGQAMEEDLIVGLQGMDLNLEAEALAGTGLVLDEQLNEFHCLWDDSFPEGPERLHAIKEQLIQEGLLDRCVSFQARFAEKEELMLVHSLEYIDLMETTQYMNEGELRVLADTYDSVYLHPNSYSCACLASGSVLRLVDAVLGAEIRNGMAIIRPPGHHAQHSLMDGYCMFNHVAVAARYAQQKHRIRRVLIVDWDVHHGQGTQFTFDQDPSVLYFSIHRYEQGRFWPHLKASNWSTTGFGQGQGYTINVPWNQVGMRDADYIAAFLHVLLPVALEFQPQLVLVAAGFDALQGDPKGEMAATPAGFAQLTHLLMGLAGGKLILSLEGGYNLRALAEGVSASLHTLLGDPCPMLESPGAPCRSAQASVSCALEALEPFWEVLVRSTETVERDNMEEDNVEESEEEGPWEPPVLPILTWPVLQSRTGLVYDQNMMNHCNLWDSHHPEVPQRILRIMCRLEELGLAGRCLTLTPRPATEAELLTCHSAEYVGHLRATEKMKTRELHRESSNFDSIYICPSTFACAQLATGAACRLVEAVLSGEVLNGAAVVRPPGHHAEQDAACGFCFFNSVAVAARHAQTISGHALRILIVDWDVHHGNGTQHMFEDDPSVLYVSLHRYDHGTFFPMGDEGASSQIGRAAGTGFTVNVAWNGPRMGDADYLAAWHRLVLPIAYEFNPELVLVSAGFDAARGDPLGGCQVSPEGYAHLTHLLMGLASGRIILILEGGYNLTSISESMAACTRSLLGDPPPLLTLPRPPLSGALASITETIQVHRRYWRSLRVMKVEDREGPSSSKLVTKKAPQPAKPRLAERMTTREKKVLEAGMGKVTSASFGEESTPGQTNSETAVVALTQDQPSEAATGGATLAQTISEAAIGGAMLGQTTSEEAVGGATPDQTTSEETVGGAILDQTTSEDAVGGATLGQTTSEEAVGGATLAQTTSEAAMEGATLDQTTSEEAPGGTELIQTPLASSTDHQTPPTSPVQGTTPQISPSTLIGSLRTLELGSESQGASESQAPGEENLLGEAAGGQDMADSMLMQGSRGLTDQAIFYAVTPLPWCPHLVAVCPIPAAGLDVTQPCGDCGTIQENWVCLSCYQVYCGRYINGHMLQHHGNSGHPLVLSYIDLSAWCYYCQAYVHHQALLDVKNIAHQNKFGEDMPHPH

Histone deacetylase 4 = Histone deacetylase 4 (Homo sapiens, UniProt P56524); test: Inhibition of recombinant human HDAC4
Histone deacetylase 2 = Histone deacetylase 2 (Homo sapiens, UniProt Q92769); test: Inhibition of recombinant human HDAC2
Histone deacetylase [2] = test: Inhibition of HDAC in human A2780 cells; format: cell-based
A2780 = test: Cytotoxicity against human A2780 cells assessed as reduction in cell viability by MTT assay; format: functional, cell-based
Histone deacetylase [3] = test: Inhibition of HDAC in human Cal27 cells; format: cell-based; details: cal-27
CAL-27 [4] = test: Cytotoxicity against human CAL27 cells assessed as reduction in cell viability by MTT assay; format: functional, cell-based
[5] = target: T3, Protein deacetylase HDAC6 (Homo sapiens) (UniProt Q9UBN7); test: Inhibition of HDAC6 in human CAL27 cells assessed as increase in acetylated alpha-tubulin at 1.5 uM incubated for 24 hrs by immunoblot analysis; format: cell-based; details: CAL-27
T3 sequence (whole entry): T2 sequence (Q9UBN7 whole entry)
In short: (§1)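 Cal27 and Cal27CisR cells incubated 24 h with vehicle or with inhibitor at 1.5, 3 or 5 µM. Western blot for α-tubulin, acetyl-α-tubulin and acetyl-histone H3.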

[6] = target: T4, Class 1 histone deacetylase (Homo sapiens) (UniProt Q13547+O15379+Q92769+Q9BY41); test: Inhibition of class 1 histone deacetylase in human CAL27 cells assessed as increase in H3 histone acetylation at 1.5 uM incubated for 24 hrs by immunoblot analysis; format: cell-based; details: CAL-27; in short: as §1
CAL-27 [7] = test: Potentiation of cisplatin-induced cytotoxicity against human CAL27 cells assessed as shift factor by measuring ratio of cisplatin IC50 to cisplatin IC50 in presence of compound at 0.4 uM incubated for 72 hrs followed by cisplatin addition and measured after 72 hrs by MTT assay; format: functional
In short: (§2)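 MTT shift assay. Cal27 cells received HDACi at 0.2, 0.4 or 1.4 µM; Cal27CisR cells received 0.8 or 6 µM. Cells were incubated 72 h with a cisplatin range. Shift factor = cisplatin IC50 alone / cisplatin IC50 with HDACi, significance by t-test (p<0.05). Pooled mean of ≥3 experiments, each in triplicate.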

[8] = Potentiation of cisplatin-induced cytotoxicity against human Cal27CisR cells assessed as shift factor by measuring ratio of cisplatin IC50 to cisplatin IC50 in presence of compound at 0.8 uM incubated for 72 hrs followed by cisplatin addition and measured after 72 hrs by MTT assay; format: functional; in short: as §2
CAL-27 [9] = test: Induction of apoptosis in human CAL27 cells assessed as increase in caspase 3/7 activation at 0.8 uM incubated for 24 hrs by Hoechst 33342 staining based fluorescence assay; format: functional, cell-based
CAL-27 [10] = test: Potentiation of cisplatin-induced apoptosis in human CAL27 cells assessed as increase in caspase 3/7 activation at 0.8 uM incubated for 24 hrs followed by cisplatin addition by Hoechst 33342 staining based fluorescence assay; format: functional, cell-based
In short: (§3)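 Cal27 cells pretreated with HDACi at 0.4, 0.8 or 2.8 µM, then 24 h more with 3 µM cisplatin. Cal27CisR cells pretreated at 0.8 or 8 µM, then 24 h with 25 µM cisplatin. 100 µM cisplatin as positive control. Active caspase 3/7 imaged by green fluorescence, nuclei counterstained with Hoechst 33342 (blue).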

Homo sapiens [11] = organism: Homo sapiens; test: Induction of apoptosis in human Cal27CisR cells assessed as increase in caspase 3/7 activation at 0.8 uM incubated for 24 hrs by Hoechst 33342 staining based fluorescence assay; format: functional, cell-based
Homo sapiens [12] = organism: Homo sapiens; test: Potentiation of cisplatin-induced apoptosis in human Cal27CisR cells assessed as increase in caspase 3/7 activation at 0.8 uM incubated for 24 hrs followed by cisplatin addition by Hoechst 33342 staining based fluorescence assay; format: functional, cell-based; in short: as §3
[13] = target: T3, Protein deacetylase HDAC6 (Homo sapiens); test: Inhibition of HDAC6 in human Cal27CisR cells assessed as increase in acetylated alpha-tubulin at 1.5 uM incubated for 24 hrs by immunoblot analysis; format: cell-based; in short: as §1
[14] = target: T4, Class 1 histone deacetylase (Homo sapiens); test: Inhibition of class 1 histone deacetylase in human Cal27CisR cells assessed as increase in H3 histone acetylation at 1.5 uM incubated for 24 hrs by immunoblot analysis; format: cell-based; in short: as §1
CAL-27 [15] = test: Potentiation of cisplatin-induced cytotoxicity against human CAL27 cells assessed as shift factor by measuring ratio of cisplatin IC50 to cisplatin IC50 in presence of compound at 0.2 uM incubated for 72 hrs followed by cisplatin addition and measured after 72 hrs by MTT assay; format: functional; in short: as §2
CAL-27 [16] = test: Induction of apoptosis in human CAL27 cells assessed as increase in caspase 3/7 activation at 0.4 uM incubated for 24 hrs by Hoechst 33342 staining based fluorescence assay; format: functional, cell-based
CAL-27 [17] = test: Potentiation of cisplatin-induced apoptosis in human CAL27 cells assessed as increase in caspase 3/7 activation at 0.4 uM incubated for 24 hrs followed by cisplatin addition by Hoechst 33342 staining based fluorescence assay; format: functional, cell-based; in short: as §3
[18] = target: T3, Protein deacetylase HDAC6 (Homo sapiens); test: Inhibition of HDAC6 in human CAL27 cells assessed as increase in acetylated alpha-tubulin at 5 uM incubated for 24 hrs by immunoblot analysis; format: cell-based; details: CAL-27; in short: as §1
[19] = target: T4, Class 1 histone deacetylase (Homo sapiens); test: Inhibition of class 1 histone deacetylase in human CAL27 cells assessed as increase in H3 histone acetylation at 5 uM incubated for 24 hrs by immunoblot analysis; format: cell-based; details: CAL-27; in short: as §1
CAL-27 [20] = test: Potentiation of cisplatin-induced cytotoxicity against human CAL27 cells assessed as shift factor by measuring ratio of cisplatin IC50 to cisplatin IC50 in presence of compound at 1.4 uM incubated for 72 hrs followed by cisplatin addition and measured after 72 hrs by MTT assay; format: functional; in short: as §2
[21] = Potentiation of cisplatin-induced cytotoxicity against human Cal27CisR cells assessed as shift factor by measuring ratio of cisplatin IC50 to cisplatin IC50 in presence of compound at 6 uM incubated for 72 hrs followed by cisplatin addition and measured after 72 hrs by MTT assay; format: functional; in short: as §2
CAL-27 [22] = test: Induction of apoptosis in human CAL27 cells assessed as increase in caspase 3/7 activation at 2.8 uM incubated for 24 hrs by Hoechst 33342 staining based fluorescence assay; format: functional, cell-based
CAL-27 [23] = test: Potentiation of cisplatin-induced apoptosis in human CAL27 cells assessed as increase in caspase 3/7 activation at 2.8 uM incubated for 24 hrs followed by cisplatin addition by Hoechst 33342 staining based fluorescence assay; format: functional, cell-based; in short: as §3
Homo sapiens [24] = organism: Homo sapiens; test: Induction of apoptosis in human Cal27CisR cells assessed as increase in caspase 3/7 activation at 8 uM incubated for 24 hrs by Hoechst 33342 staining based fluorescence assay; format: functional, cell-based
Homo sapiens [25] = organism: Homo sapiens; test: Potentiation of cisplatin-induced apoptosis in human Cal27CisR cells assessed as increase in caspase 3/7 activation at 8 uM incubated for 24 hrs followed by cisplatin addition by Hoechst 33342 staining based fluorescence assay; format: functional, cell-based; in short: as §3
[26] = target: T3, Protein deacetylase HDAC6 (Homo sapiens); test: Inhibition of HDAC6 in human Cal27CisR cells assessed as increase in acetylated alpha-tubulin at 5 uM incubated for 24 hrs by immunoblot analysis; format: cell-based; in short: as §1
[27] = target: T4, Class 1 histone deacetylase (Homo sapiens); test: Inhibition of class 1 histone deacetylase in human Cal27CisR cells assessed as increase in H3 histone acetylation at 5 uM incubated for 24 hrs by immunoblot analysis; format: cell-based; in short: as §1

Chain of Histone deacetylase 2 (Q92769 whole entry): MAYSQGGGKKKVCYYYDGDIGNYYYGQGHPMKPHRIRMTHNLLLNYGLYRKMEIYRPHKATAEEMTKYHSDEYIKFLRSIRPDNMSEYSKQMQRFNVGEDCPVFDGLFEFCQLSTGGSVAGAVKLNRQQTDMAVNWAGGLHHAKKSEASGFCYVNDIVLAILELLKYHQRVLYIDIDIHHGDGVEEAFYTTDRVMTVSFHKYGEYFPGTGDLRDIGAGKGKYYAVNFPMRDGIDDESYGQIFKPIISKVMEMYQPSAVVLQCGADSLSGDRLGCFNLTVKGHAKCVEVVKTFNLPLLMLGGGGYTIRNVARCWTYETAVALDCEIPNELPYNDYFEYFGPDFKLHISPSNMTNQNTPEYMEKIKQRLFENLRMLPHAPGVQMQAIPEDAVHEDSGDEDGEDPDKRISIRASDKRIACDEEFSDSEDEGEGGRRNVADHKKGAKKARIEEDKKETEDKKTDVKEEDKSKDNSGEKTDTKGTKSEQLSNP
Chain of Histone deacetylase 4 (P56524 whole entry): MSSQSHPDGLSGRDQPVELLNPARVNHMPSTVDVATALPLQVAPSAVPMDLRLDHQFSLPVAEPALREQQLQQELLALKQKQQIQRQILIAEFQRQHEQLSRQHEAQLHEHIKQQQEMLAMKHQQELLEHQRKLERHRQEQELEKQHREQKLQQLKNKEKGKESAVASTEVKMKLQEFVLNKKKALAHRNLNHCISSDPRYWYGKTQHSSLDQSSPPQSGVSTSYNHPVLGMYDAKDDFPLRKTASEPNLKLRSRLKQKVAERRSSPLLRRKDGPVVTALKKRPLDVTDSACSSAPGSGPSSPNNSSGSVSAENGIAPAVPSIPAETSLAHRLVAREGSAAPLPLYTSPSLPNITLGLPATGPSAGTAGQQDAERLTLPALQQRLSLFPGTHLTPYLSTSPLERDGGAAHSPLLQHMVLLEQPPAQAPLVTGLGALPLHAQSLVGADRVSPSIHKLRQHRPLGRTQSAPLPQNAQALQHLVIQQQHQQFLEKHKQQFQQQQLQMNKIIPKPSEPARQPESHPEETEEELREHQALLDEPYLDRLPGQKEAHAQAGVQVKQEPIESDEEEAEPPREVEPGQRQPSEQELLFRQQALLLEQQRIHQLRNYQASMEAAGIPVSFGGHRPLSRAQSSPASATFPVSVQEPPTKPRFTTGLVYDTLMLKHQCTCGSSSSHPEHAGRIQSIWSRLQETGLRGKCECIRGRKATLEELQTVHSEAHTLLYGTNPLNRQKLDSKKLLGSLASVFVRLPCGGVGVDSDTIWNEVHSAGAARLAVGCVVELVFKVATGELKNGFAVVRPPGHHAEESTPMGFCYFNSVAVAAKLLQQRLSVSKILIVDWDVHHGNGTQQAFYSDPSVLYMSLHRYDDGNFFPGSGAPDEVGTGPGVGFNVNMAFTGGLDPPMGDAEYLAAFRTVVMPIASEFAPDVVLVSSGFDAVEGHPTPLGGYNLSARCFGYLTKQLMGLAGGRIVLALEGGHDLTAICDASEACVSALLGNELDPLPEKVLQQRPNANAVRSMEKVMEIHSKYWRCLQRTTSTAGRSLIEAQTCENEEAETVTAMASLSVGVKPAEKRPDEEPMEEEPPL

Row | Ki (Histone deacetylase 8) [nM] | Ki [1] [nM] | Ki (Histone deacetylase 4) [nM] | Ki (Histone deacetylase 2) [nM] | IC50 (Histone deacetylase [2]) [nM] | IC50 (Histone deacetylase [3]) [nM] | inhibition [5] | inhibition [6] | inhibition [13] | inhibition [14] | SMILES | IC50 (A2780) [nM] | IC50 (CAL-27 [4]) [nM] | PF [8] | Activity (Homo sapiens [11]) | Activity (Homo sapiens [12]) | also measured
1 | 4810 | 50 | > 100000 | 80 | 170 | 550 | Active | Active | Active | Active | Cc1cc(C)cc(C(=O)NOCCCCCC(=O)NO)c1 | 970 | 760 | 8.36 | Active | Active | PF (CAL-27 [7]): 3; Activity (CAL-27 [9]): Active; Activity (CAL-27 [10]): Active
2 | 5690 | 30 | 49200 | 60 | 830 | 450 | Active | Active | Active | Active | COc1cc(OC)cc(C(=O)NOCCCCCC(=O)NO)c1 | 890 | 720 | 12.8 | Active | Active | PF (CAL-27 [15]): 3.79; Activity (CAL-27 [16]): Active; Activity (CAL-27 [17]): Active
3 | 18900 | 350 | > 100000 | 1360 | 14500 | 12700 | – | – | – | – | O=C(CCCCCONC(=O)c1c(Cl)cncc1Cl)NO | 68400 | 28100 | – | – | – | –
4 | 6400 | 60 | 93100 | 90 | 1180 | 1480 | – | – | – | – | COc1cc(C(=O)NOCCCCCC(=O)NO)cc(OC)c1OC | 13800 | 3070 | – | – | – | inhibition [18]: Active; inhibition [19]: Active; PF (CAL-27 [20]): 1.95; PF [21]: 7.73; Activity (CAL-27 [22]): Active; Activity (CAL-27 [23]): Active; Activity (Homo sapiens [24]): Active; Activity (Homo sapiens [25]): Active; inhibition [26]: Active; inhibition [27]: Active
5 | 28100 | 2150 | > 100000 | 1570 | 930 | 1300 | – | – | – | – | CC(C)(C)c1cc(C(=O)NOCCCCCC(=O)NO)cc(C(C)(C)C)c1 | 1550 | 1000 | – | – | – | –
